High-throughput results deposited in PubChem BioAssay by several laboratories.
In the library only some 2.6% were active in any assay of this set; here they are far more common.
SENP6 inh – SENP6 protease inhibition | Q9GZR1 | Recombinant SENP6 catalytic domain, aminoluciferin luminescence | AID 2599 | inhibition, % at 10 µM | hit rate 1.8% among 330,000;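 active means inhibition above about 50% at the single tested dose, limit read from the data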;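 further: plate controls were DMSO wells with enzyme for no effect and DMSO wells lacking enzyme for full effect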
SENP8 block-1 – inhibitors of human SENP8 protease; AID 602440; hit rate 0.64% among 360,000; inhibition, % at 20 µM; Q96LD8; recombinant SENP8, Nedd8 substrate fluorescence; in the data active means inhibition mostly above about 40%, no sharp cut-off; inactive means mostly below about 27%
Target sequence (Q96LD8 whole entry, looked up): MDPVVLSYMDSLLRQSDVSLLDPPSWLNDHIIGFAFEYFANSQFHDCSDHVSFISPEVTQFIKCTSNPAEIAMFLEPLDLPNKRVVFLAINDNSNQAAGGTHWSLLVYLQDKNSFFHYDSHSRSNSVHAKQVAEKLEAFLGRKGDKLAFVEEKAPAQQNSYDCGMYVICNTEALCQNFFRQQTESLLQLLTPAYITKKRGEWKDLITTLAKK
SENP1 FRET inh – blocks the human SENP1 SUMO protease catalytic domain. Q9P0U3. recombinant SENP1 catalytic domain, CyPet-SUMO1-YPet FRET cleavage. inhibition, % at 10 µM. hit rate 0.21% among 360,000. AID 624204;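 active means inhibition at least 30% at 10 µM, raw YFP signal under a set limit, fluorescence ratio 0.5 to 1.5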;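 further: 0% = enzyme with DMSO and 100% = no enzyme wells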
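System: Recombinant human SENP1 catalytic domain, His6-tagged | Incubation: Enzyme reaction for 50 min at room temperature, dark | Medium: Tris pH 8 with BME, BSA, NP40 and catalase | Also added: 25 nM SUMO1 FRET substrate | Compound: 10 µM single point, 0.5% DMSO | Measured by: FRET fluorescence in CFP and YFP emission channels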
Platelet DG rel – modulates dense granule release in human platelets; inhibition, %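 (compounds screened at 7.5 µM in platelet-rich plasma)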; hit rate 0.22% among 300,000; human platelet-rich plasma, SFLLRN dense granule ATP release, luminescence;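 active means mean replicate score, as percent of positive control, at or above 50; inconclusive means mean below 50 but at least one replicate at or above 50; inactive means mean and every replicate below 50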
SENP8 block-2 – inhibitors of human SENP8 protease; Q96LD8; purified SENP8, Z-RLRGG-aminoluciferin cleavage, luminescence; inhibition, % at 10 µM; hit rate 1.2% among 330,000; AID 2540; in the data active means inhibition above about 50%
SENP7 inh – SENP7 protease inhibition | Q9BQF6 | recombinant SENP7, Z-RLRGG-aminoluciferin luminescence, 40 min | inhibition, % at 5 µM | hit rate 1.5% among 330,000 | AID 434973;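 active means inhibition above about 50% at the single test dose, limit read from the data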;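 further: plate controls were DMSO with enzyme for no effect and no enzyme buffer wells for full effect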
SENP8 confirm – confirmation of human SENP8 protease inhibitors. hit rate 40% among 6,200. Recombinant SENP8, Z-RLRGG-aminoluciferin luminescence, 60 min. inhibition, % at 12.5 µM. shares compounds with SENP7 inh;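 active means mean inhibition across replicates above about 50%, limit read from the data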
SENP6 conf – human SENP6 inhibition, confirmed. recombinant SENP6, Z-RLRGG-aminoluciferin luminescence. inhibition, % at 12.5 µM. hit rate 58% among 6,200. shares compounds with SENP7 inh. AID 488915
SENP7 conf – confirmation of human SENP7 protease inhibitors; AID 488917; inhibition, % at 12.5 µM; shares compounds with SENP7 inh; hit rate 69% among 6,200; recombinant SENP7, Z-RLRGG-aminoluciferin luminescence, 40 min
Casp3 SENP sel – inhibits human caspase-3 in SENP selectivity test; shares compounds with SENP7 inh; purified caspase-3, Z-DEVD-aminoluciferin luminescence, 60 min; inhibition, % at 12.5 µM; hit rate 60% among 6,200; AID 488918;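 active means mean inhibition above about 50%, limit read from the data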;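 further: plate controls were enzyme with DMSO for no effect and wells without caspase-3 for full effect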
Target sequence (P42574 28-227 limits assumed): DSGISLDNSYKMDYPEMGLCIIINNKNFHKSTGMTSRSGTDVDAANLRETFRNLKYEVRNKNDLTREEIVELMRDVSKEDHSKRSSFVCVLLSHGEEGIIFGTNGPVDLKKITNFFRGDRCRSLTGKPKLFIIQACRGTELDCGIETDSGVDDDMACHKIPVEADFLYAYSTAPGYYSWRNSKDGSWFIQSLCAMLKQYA
SENP luc ctr – interferes with luciferase luminescence in SENP counter-screen; shares compounds with SENP7 inh; Pre-incubated SENP8/Z-RLRGG-aminoluciferin, luciferase luminescence interference; inhibition, % at 12.5 µM; hit rate 39% among 6,200; AID 488919;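 active means mean inhibition above about 50% when retested at one dose, limit read from the data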;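 further: plate controls were DMSO wells with completed reaction for no effect and substrate without enzyme for full effect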
An asterisk follows results filed as active; ? = inconclusive; / = not tested or not shown.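 How the source made its calls, unless noted: active means mean inhibition above about 50% in the one-dose retest (limit read from the data); inactive means the rest.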

SMILES	SENP6 inh	SENP8 block-1	SENP1 FRET inh	Platelet DG rel	SENP8 block-2	SENP7 inh	SENP8 confirm	SENP6 conf	SENP7 conf	Casp3 SENP sel	SENP luc ctr
Nc1nonc1N1CCCCC1	-5	15	0	-2	2	2	/	/	/	/	/
Cc1cccc2c(C(=O)O)c3c(nc12)CCCCC3	-9	4	2	0	11	-4	/	/	/	/	/
O=C(O)c1ccc(NC(=S)NC(=O)c2ccc3ccccc3c2)cc1	-9	11	-1	-3	-7	24	/	/	/	/	/
CN(CCC#N)c1ccc(/C=C(\C#N)c2ccccn2)cc1	76*	-15	-27	32	80*	1	91*	92*	99*	89*	92*
CCc1ccc(CNc2ccc(O)cc2)cc1	81*	70*	4	5	77*	24	14	12	-1	6	5
CC(C)C(=O)Nc1cccc(-c2nc3ccccc3o2)c1	-2	-15	1	1	4	-1	/	/	/	/	/
CC(=O)Nc1ccc(OCc2cccc([N+](=O)[O-])c2)cc1	-45	17	1	1	-6	8	/	/	/	/	/
Fc1ccc(-c2nnc(-c3ccc(F)cc3)o2)cc1	52*	22	3	5	24	60*	12	15	36	37	5
O=[N+]([O-])c1ccc(C2=NN(CCO)C(=Nc3ccc(OC(F)(F)F)cc3)SC2)cc1	-14	9	2	-7	4	5	/	/	/	/	/
Oc1ccccc1/C=N/Nc1nc2ccccc2o1	83*	-26	-14	11	69*	79*	28	62*	92*	66*	31
COc1cccc(C(=O)Nc2nc(-c3ccncc3)cs2)c1	1	-15	0	2	-4	7	/	/	/	/	/
CCn1c(C)c(C(C)=O)cc(C#N)c1=O	5	11	1	-2	-5	79*	-7	-2	-6	-3	-5
O=C(Nc1ccc(CSc2ccccc2)cc1)c1ccccc1	19	5	0	7	12	59*	11	12	2	2	0
O=C(N/N=C/c1c(Cl)cccc1Cl)c1n[nH]c2c1CCCC2	28	13	1	0	68*	71*	13	72*	92*	80*	7
Cc1cc(NC(=O)c2cc(-c3cccs3)on2)no1	-5	4	1	-1	-1	7	/	/	/	/	/
O=C(O)c1cccc(Nc2ccnc(Nc3cccc(C(=O)O)c3)n2)c1	94*	19	2	/	90*	98*	96*	98*	102*	95*	77*
O=C(c1ccc2c(=O)n(C3CCCC3)c(=S)[nH]c2c1)N1CCCCCC1	13	32	3	-4	-1	1	/	/	/	/	/
Cc1cc(=O)n2[nH]c(SCc3ccc(Cl)cc3)nc2n1	52*	0	3	-13	32	1	38	34	69*	65*	41
Cc1ccc2nc(SCC(=O)N3c4ccccc4CC3C)c(C)cc2c1 (centres undefined)	6	1	1	-27	2	9	/	/	/	/	/
Cn1c(-c2ccccc2)cc2onc(-c3ccccc3)c2c1=O	95*	15	2	/	95*	95*	34	38	55*	29	4
Cc1cc(NC(=O)c2ccccc2)ncc1NC(=O)c1cccs1	64*	-4	-3	15	72*	-17	76*	74*	93*	90*	80*
